Only some compounds are listed: those with a hit (about 1.3% of all), similar ones and a draw of the others.
CHT allo act – allosterically activates the human high affinity choline transporter; CHT-expressing cells, membrane potential dye, choline EC20; stronger effect = higher value; LV-AA mutant CHT in HEK293 cells; B-score at 10 µM; actives 0.49% (n = 310,000); AID 488977;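 active = initial fluorescence not abnormally high and integrated response B-score, plate-corrected, over 3 SD above library mean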
Target sequence (Q9GZV3 whole entry, looked up): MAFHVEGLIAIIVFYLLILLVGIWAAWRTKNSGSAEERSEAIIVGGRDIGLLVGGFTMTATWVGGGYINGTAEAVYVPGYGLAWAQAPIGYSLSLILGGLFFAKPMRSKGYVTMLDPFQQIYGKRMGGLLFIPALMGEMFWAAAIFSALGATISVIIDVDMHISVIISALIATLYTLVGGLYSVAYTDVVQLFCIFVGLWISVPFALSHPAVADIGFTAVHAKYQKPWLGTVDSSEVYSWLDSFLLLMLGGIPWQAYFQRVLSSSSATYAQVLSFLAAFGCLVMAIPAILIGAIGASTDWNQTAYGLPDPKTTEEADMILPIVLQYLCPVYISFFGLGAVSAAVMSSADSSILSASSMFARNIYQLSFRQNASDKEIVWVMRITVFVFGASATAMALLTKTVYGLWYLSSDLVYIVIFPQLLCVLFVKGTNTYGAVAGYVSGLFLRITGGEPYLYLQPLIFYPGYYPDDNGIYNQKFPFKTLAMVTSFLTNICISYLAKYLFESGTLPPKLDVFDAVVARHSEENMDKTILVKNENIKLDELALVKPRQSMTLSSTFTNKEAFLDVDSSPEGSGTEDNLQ
CHT block – human CHT choline transport inhibition | CHT-expressing cells, membrane potential dye, choline response; stronger effect = lower value | Q9GZV3 | actives 0.86% (n = 310,000) | B-score at 10 µM;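 active = B-score over 3 SD under the library average, and starting fluorescence ratio not unusually high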;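 also: choline stimulus applied at its EC90 after an EC20 pre-addition; B-score computed on integrated fluorescence ratio after choline addition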
procasp7 counter – counter-screen for procaspase-3 activators: activators of human procaspase-7. actives 0.093% (n = 330,000). AID 463210. activation, % at 8.5 µM. P55210. recombinant procaspase-7, Ac-DEVD-pNA absorbance 405 nm; D23A/D198A/D206A triple mutant, cannot self-cleave; scale: DMSO 0, 5 µM enzyme 100;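 active = percent activation above the screen-wide mean plus 3 SD, cut at about 25% in these data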
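Assay system: Uncleavable procaspase-7 mutant enzyme; Input: 2 µM procaspase-7 mutant as dispensed; Also added: DEVD-pNA substrate; Medium: Zinc-free HEPES pH 7.4 with 300 mM NaCl, 0.01% Triton X-100; Timing: 1 h compound preincubation, 2 h substrate cleavage, 25 °C; Measured by: Epi-absorbance of released pNA at 405 nm, two timepoints.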
proCasp3 act – activators of human procaspase-3; activation, % at 8.5 µM; P42574; AID 463141; actives 0.11% (n = 330,000); recombinant procaspase-3 D3A, Ac-DEVD-pNA absorbance 405 nm;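 active = activation above the mean of all tested compounds plus 3 SD, cut at about 21% in these data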;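 also: 0% = DMSO alone and 100% = DMSO wells spiked with extra 5 µM PC-3 D3A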
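Assay system – Procaspase-3 D3A mutant, all three cleavage aspartates alanine · Controls – DMSO-only low control, 5 µM PC-3 D3A high control · Schedule – 1 h compound preincubation, 2 h substrate hydrolysis at 25 °C · Signal – 405 nm absorbance of p-nitroaniline, reads at 0 and 120 min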
CHT block conf – human CHT inhibition, confirmatory screen. shares compounds with CHT block. CHT-expressing cells, choline membrane potential dye; LV-to-AA substituted CHT, HEK293 cells. CHT activity remaining % of control (stronger effect = lower value), % at 10 µM. actives 70% (n = 2,400);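 active = choline transporter activity left, mean of duplicates at 10 µM, below buffer-only control mean minus 3 SD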;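 also: depolarization triggered by choline at its EC90 following an EC20 pre-addition; 0% = hemicholinium-3 full block and 100% = buffer-only control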
HEK293 MPD ctr – CHT inhibitor counter-screen hit in parental HEK293 cells; membrane potential ratio readout (active if shifted either direction beyond buffer ±3SD; no single direction) at 10 µM; shares compounds with CHT block; actives 4% (n = 2,400); membrane potential dye, choline response; active = decrease or increase beyond buffer ±3SD;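 also: parental cells lack the transporter so any hit is non-specific; ratio is peak minus trough fluorescence over baseline after EC90 choline challenge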
Starred values were filed as active, the others as inactive.

Results for O=C(CCN1C(=O)/C(=C/c2ccccc2)SC1=S)NCCCN1CCOCC1 ?
CHT allo act: inactive; CHT block: inactive; procasp7 counter: -18.4; proCasp3 act: 2.5

How did CN(c1ccc(OCC(=O)OCc2nnc(-c3ccccc3)o2)cc1)S(=O)(=O)c1ccc(Cl)cc1 do in these assays?
CHT allo act: inactive; CHT block: inactive; procasp7 counter: 7.6; proCasp3 act: 3.5

Results for COc1cccc(CN(C)C(=O)c2cc(COc3c(F)cccc3F)on2)c1 ?
CHT allo act: inactive; CHT block: inactive; procasp7 counter: 7.6; proCasp3 act: 0.4

How did O=C(c1ccco1)N1CCN(C(=O)c2ccc(COc3ccc(Cl)cc3Cl)o2)CC1 do in these assays?
CHT allo act: inactive; CHT block: -6.34*; procasp7 counter: 9.4; proCasp3 act: 4.6; CHT block conf: inactive; HEK293 MPD ctr: inactive

What do the screens show for `Cc1oc(-c2cccc(Cl)c2)nc1CN1CCC(C(=O)NCc2ccco2)CC1`?
CHT allo act: inactive; CHT block: inactive; procasp7 counter: 16.6; proCasp3 act: 4.1

How did Cc1nn(C(=O)CCCC(=O)NCc2ccccc2)c2ccccc12 do in these assays?
CHT allo act: inactive; CHT block: inactive; procasp7 counter: 0.1; proCasp3 act: -0.4

How did Cc1csc(NC(=O)c2cc3ccccc3o2)n1 do in these assays?
procasp7 counter: 1.7; proCasp3 act: 6.4

How did CCC(=NC(C)c1ccccc1)c1c(O)n(C)c(=O)n(C)c1=O (stereo not given) do in these assays?
CHT allo act: inactive; CHT block: -7.55*; procasp7 counter: 9.7; proCasp3 act: 6.6; CHT block conf: 51.2%*; HEK293 MPD ctr: inactive

Results for CCCc1cc(C(=O)NNC(=S)NCc2ccccc2)cs1 ?
CHT allo act: inactive; CHT block: -8.2*; procasp7 counter: -9.2; proCasp3 act: -21.7; CHT block conf: 54.3%*; HEK293 MPD ctr: inactive

How did CCCCOC(=O)c1ccc(NC(=O)C(=O)CC(=O)c2ccc(OC)cc2)cc1 do in these assays?
CHT allo act: inactive; CHT block: inactive; procasp7 counter: -6.7; proCasp3 act: 2.8

How did CCOC(=O)c1c(C)c(C(=O)N2CCc3ccccc3C2)c(C)n1CC do in these assays?
CHT allo act: inactive; CHT block: -5.84*; procasp7 counter: 6.0; proCasp3 act: -7.9; CHT block conf: 38.6%*; HEK293 MPD ctr: inactive

Results for Cc1cccc(CCN2C(N(C)C)=NC[C@@H]2Cc2ccccc2)c1 ?
procasp7 counter: -0.7; proCasp3 act: 3.8

How did COc1ccc(C)cc1N(CC(=O)NCCSCc1cccc(Cl)c1)S(C)(=O)=O do in these assays?
CHT allo act: inactive; CHT block: inactive; procasp7 counter: 5.2; proCasp3 act: 3.7

What do the screens show for `CCCCCCCCC[n+]1cccc2c3ccccc3ccc21`?
CHT allo act: inactive; CHT block: -6.78*; procasp7 counter: 4.6; proCasp3 act: -0.5; CHT block conf: 59.0%*; HEK293 MPD ctr: inactive

What do the screens show for `O=C1CCC(NC(=O)c2ccccc2)C(=O)N1` (stereo not given)?
CHT allo act: inactive; CHT block: inactive

What do the screens show for `CCN(CC)CCCNC(=O)c1ccccc1NC(=O)C1=CSCCO1`?
CHT allo act: inactive; CHT block: -11.6*; procasp7 counter: 1.3; proCasp3 act: 5.2; CHT block conf: 21.4%*; HEK293 MPD ctr: inactive

What do the screens show for `COc1ccc(C(CCNCc2ccccc2)c2ccc(F)cc2)cc1` (stereo not given)?
CHT allo act: inactive; CHT block: inactive; procasp7 counter: 4.7; proCasp3 act: -2.1

How did O=C(O)c1cc(C(=O)O)cc(N2C(=O)CSC2=S)c1 do in these assays?
CHT allo act: inactive; CHT block: inactive; procasp7 counter: -14.0; proCasp3 act: -3.2

How did CCCn1nnnc1COc1ccc(C(N)=O)cc1 do in these assays?
CHT allo act: inactive; CHT block: inactive; procasp7 counter: 1.8; proCasp3 act: 5.4

What do the screens show for `O=C(CNC(=O)c1ccc(Cl)cc1Cl)OCC(=O)c1ccc2c(c1)OCCO2`?
CHT allo act: inactive; CHT block: -6.67*; procasp7 counter: 11.6; proCasp3 act: 7.9; CHT block conf: 66.1%*; HEK293 MPD ctr: inactive

How did COc1cc(CNC(=O)c2cnc(C)cn2)cc(OC)c1 do in these assays?
CHT allo act: inactive; CHT block: inactive; procasp7 counter: 0.9; proCasp3 act: -8.5

Results for CCOC(=O)C1(Cc2ccccc2C)CCCN(C(=O)c2cc(C3CC3)[nH]n2)C1 (stereo not given) ?
CHT allo act: inactive; CHT block: -6.27*; procasp7 counter: 8.6; proCasp3 act: -11.2; CHT block conf: inactive; HEK293 MPD ctr: inactive

How did COc1ccc(-c2csc3ncnc(NCCCO)c23)cc1 do in these assays?
CHT allo act: inactive; CHT block: -5.78*; procasp7 counter: -6.2; proCasp3 act: 15.0; CHT block conf: 59.5%*; HEK293 MPD ctr: inactive

What do the screens show for `Cc1cc(C)cc(N(CCC#N)C(=O)CSc2ncnc3sccc23)c1`?
procasp7 counter: 9.3; proCasp3 act: 1.6

What do the screens show for `CC(NC(=O)c1cccc(OC2CCN(C(=O)C3CC3)CC2)c1)c1ccc(F)cc1` (stereo not given)?
CHT allo act: inactive; CHT block: -6.28*; procasp7 counter: -3.5; proCasp3 act: 3.9; CHT block conf: 37.6%*; HEK293 MPD ctr: inactive

How did CCN1CCN(c2cc(C)c3cc(NC(=S)NCCCN4CCc5ccccc5C4)ccc3n2)CC1 do in these assays?
CHT allo act: inactive; CHT block: -5.35*; procasp7 counter: 2.8; proCasp3 act: 3.0; CHT block conf: 30.6%*; HEK293 MPD ctr: 2.81*

Results for Cc1cc(Cl)ccc1OCCCC(=O)N1CCN(C(=O)c2ccco2)CC1 ?
CHT allo act: inactive; CHT block: -5.3*; procasp7 counter: 8.7; proCasp3 act: -0.5; CHT block conf: 68.1%*; HEK293 MPD ctr: inactive

Results for Cn1nc(C(=O)NCCCN2CCCCC2)c2c1-c1ccccc1SC2 ?
CHT allo act: inactive; CHT block: -5.47*; procasp7 counter: -5.8; proCasp3 act: 6.2; CHT block conf: 36.8%*; HEK293 MPD ctr: inactive

What do the screens show for `COC(=O)c1ccc(N2CCN(c3ccccc3)CC2)nc1`?
CHT allo act: inactive; CHT block: inactive; procasp7 counter: 5.5; proCasp3 act: -0.8

Results for CCOC(=O)N1CCN(C(=O)c2ccc3c(c2)N(CC)CCS3)CC1 ?
CHT allo act: inactive; CHT block: inactive; procasp7 counter: -10.2; proCasp3 act: -5.2

Screens (PubChem)
